In ChEMBL document CHEMBL1126098, “Synthesis and SAR of 6-substituted purine derivatives as novel selective positive inotropes” (J Med Chem, 1992):
Active and inactive are the calls of the source. The calls are words filed in the database; no cut-off is given here.

Assays:
Canis familiaris [1] = assay: Heart rate in dog after administering ca. 1.875 mg/Kg drug intravenously; type: functional, Canis lupus familiaris
Method in brief: (§1)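 Adult mongrel dogs anesthetized with sodium pentobarbital (45 mg/kg ip) and artificially respired. MAP measured via cannulated femoral artery; HR from cardiotachometer; LV +dP/dtmax via Millar catheter; CF by Walton Brodie strain gauge on right ventricle (baseline tension 100 g). Compound in 10% DMF/saline or HCl salt, infused iv into femoral vein over 5 min per step. Each step given at peak of the prior one; three to four increasing doses. Response expressed as % change from predrug control; n = 1–5 dogs.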

Canis familiaris [2] = assay: Cardiac force in dog after administering ca. 1.875 mg/Kg drug intravenously.; type: functional, Canis lupus familiaris; design: unit not given beside the values; method in brief: as §1
Canis familiaris [3] = assay: Mean arterial blood pressure in dog after administering ca. 1.875 mg/Kg drug intravenously.; type: functional, Canis lupus familiaris; design: unit not given beside the values; method in brief: as §1
Canis familiaris [4] = species: Canis familiaris; assay: dP/dt max was determined in dog; type: functional, Canis lupus familiaris; design: unit not given beside the values; method in brief: as §1
[5] = Relative change in CF was determined by calculating the effective concentration that produced a 50% of maximum increase in tension.; type: functional, Mustela putorius furo
Method in brief: (§2)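 Ferret papillary muscle in Tyrode's solution with timolol (1×10^-7 M); compound given at cumulative serially increasing concentrations, each read at 15 min. EC50 is the concentration giving 50% of that compound's own maximal tension increase. Estimated graphically from mean data, n ≥ 3.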

Mustela putorius furo = species: Mustela putorius furo; assay: In vitro changes in contractile force (CF) quantitated by determining the maximal increase in isometric tension by using ferret papillary muscle.; type: functional, tissue-based; details: Muscle tissue
Method in brief: (§3)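 Isolated ferret papillary muscle in Tyrode's solution with timolol (1×10^-7 M), equilibrated 2 h. Compound diluted from 1×10^-2 M DMSO stock and added at serially increasing concentrations, up to 10 μM. Isometric tension read 15 min after each addition. Result is maximal increase as % of control tension, from mean of n ≥ 3.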

Canis familiaris [6] = assay: Effective dose required to produce 50% increase of cardiac force in dog after administering ca. 1.875 mg/Kg drug intravenously; type: functional; details: Canis lupus familiaris, iv; method in brief: as §1
[7] = Relative change in CF was determined by calculating the effective concentration that produced a 50% of maximum increase in tension; type: functional, Mustela putorius furo; method in brief: as §2
[8] = In vitro changes in contractile force (CF) quantitated by determining the maximal increase in isometric tension by using ferret papillary muscle; type: functional, Mustela putorius furo, Muscle tissue; method in brief: as §3
Canis familiaris [9] = assay: Mean arterial blood pressure determined in dog after administering ca. 1.875 mg/kg drug intra venously; type: functional, Canis lupus familiaris; method in brief: as §1
Canis familiaris [10] = assay: Cardiac force was determined in dog after administering ca. 1.875 mg/kg drug intra venously; type: functional, Canis lupus familiaris; method in brief: as §1
Canis familiaris [11] = assay: Heart rate determined in dog after administering ca. 1.875 mg/kg drug intra venously; type: functional, Canis lupus familiaris; method in brief: as §1
Canis familiaris [12] = assay: Dose to produce a 50% increase of CF n dog after administering ca. 1.875 mg/kg drug intra venously; type: functional; details: Canis lupus familiaris; method in brief: as §1
[13] = Relative changes in CF was determined by calculating the effective concentration that produced a 50% of maximum increase in tension; type: functional, Mustela putorius furo; method in brief: as §2

EC50 [5] | EC50 [7] [nM] | EC50 [13] [nM] | SMILES | Heart rate (Canis familiaris [1]) | Cardiac force (Canis familiaris [2]) | MAP (Canis familiaris [3]) | dP/dt max (Canis familiaris [4]) | Max (Mustela putorius furo) | ED50 (Canis familiaris [6]) [mg/kg] | Max [8] [%] | MPA (Canis familiaris [9]) | Cardiac force (Canis familiaris [10]) | Heart rate (Canis familiaris [11]) | ED50 (Canis familiaris [12]) [mg/kg]
Not Active |  |  | OC(CSc1[nH]cnc2ncnc1-2)CN1CCN(Cc2ccccc2)CC1 (configuration not stated) | 0 | 30 | 1 | 34 | inactive |  |  |  |  |  | 
 | 470 |  | OC(CSc1[nH]cnc2ncnc1-2)CN1CCN(C(c2ccc(Br)cc2)c2ccc(Br)cc2)CC1 (configuration not stated) | -2 | 148 | 11 | 108 |  | 0.31 | 64 |  |  |  | 
 |  | 2500 | CC(=O)Oc1ccccc1C(=O)OC(CSc1[nH]cnc2ncnc1-2)CN1CCN(C(c2ccc(F)cc2)c2ccc(F)cc2)CC1 (configuration not stated) |  |  |  | 34 |  |  | 34 | 0 | 56 | 1 | 1.6
 | 2100 |  | CC(=O)OC(CNc1[nH]cnc2ncnc1-2)CN1CCN(C(c2ccc(F)cc2)c2ccc(F)cc2)CC1 (configuration not stated) | -12 | 144 | -26 | 70 |  | 0.27 | 45 |  |  |  | 
 | 500 |  | COc1ccc(C(c2ccc(OC)cc2)N2CCN(CC(O)CSc3[nH]cnc4ncnc3-4)CC2)cc1 (configuration not stated) | -2 | 45 | -7 | 18 |  |  | 98 |  |  |  | 
 | 1900 |  | Nc1nc(SCC(O)CN2CCN(C(c3ccc(F)cc3)c3ccc(F)cc3)CC2)c2[nH]cnc2n1 (configuration not stated) | 12 | 74 | -9 | 38 |  | 0.85 | 74 |  |  |  | 
 | 700 |  | CC(=O)OC(CSc1[nH]cnc2ncnc1-2)CN1CCN(C(c2ccc(F)cc2)c2ccc(F)cc2)CC1 (configuration not stated) | -4 | 145 | -12 | 62 |  | 0.3 | 248 |  |  |  | 
Not Active |  |  | OC(CSc1[nH]cnc2ncnc1-2)CN1CCN(C(c2ccccc2)(c2ccccc2)c2ccccc2)CC1 (configuration not stated) | 4 | 22 | -14 | 23 | inactive |  |  |  |  |  | 

Second part, the compound before the results:

SMILES | EC50 [5] | EC50 [7] [nM] | EC50 [13] [nM] | Heart rate (Canis familiaris [1]) | Cardiac force (Canis familiaris [2]) | MAP (Canis familiaris [3]) | dP/dt max (Canis familiaris [4]) | Max (Mustela putorius furo) | ED50 (Canis familiaris [6]) [mg/kg] | Max [8] [%] | MPA (Canis familiaris [9]) | Cardiac force (Canis familiaris [10]) | Heart rate (Canis familiaris [11]) | ED50 (Canis familiaris [12]) [mg/kg]
OC(CSc1[nH]cnc2ncnc1-2)CN1CCN(C(c2ccccc2)c2ccc(Cl)cc2)CC1 (configuration not stated) |  | 440 |  | -4 | 100 | 2 | 75 |  | 0.49 | 242 |  |  |  | 
OC(CSc1[nH]cnc2ncnc1-2)CN1CCN(C(c2ccc(Cl)cc2)c2ccc(Cl)cc2)CC1 (configuration not stated) |  |  |  | -4 | 151 | 9 | 99 |  | 0.33 |  |  |  |  | 
O=S(=O)(O)OC(CSc1[nH]cnc2ncnc1-2)CN1CCN(C(c2ccc(F)cc2)c2ccc(F)cc2)CC1 (configuration not stated) |  | 390 |  | 6 | 159 | 6 | 110 |  | 0.26 | 57 |  |  |  | 
OC(COc1ncnc2c1ncn2C1CCCCO1)CN1CCN(C(c2ccc(F)cc2)c2ccc(F)cc2)CC1 (configuration not stated) | Not Active |  |  | 9 | 34 | -5 | 38 | inactive |  |  |  |  |  | 
COc1cc(OC)c(C(=O)OC(CSc2[nH]cnc3ncnc2-3)CN2CCN(C(c3ccc(F)cc3)c3ccc(F)cc3)CC2)c(OC)c1 (configuration not stated) | Not Active |  |  | 3 | 17 | 0 | 15 | inactive |  |  |  |  |  | 
CN(CC(O)CN1CCN(C(c2ccc(F)cc2)c2ccc(F)cc2)CC1)c1[nH]cnc2ncnc1-2 (configuration not stated) | Not Active |  |  | 7 | 82 | 4 | 66 | inactive | 0.74 |  |  |  |  | 
CCN(CC(O)CN1CCN(C(c2ccc(F)cc2)c2ccc(F)cc2)CC1)c1[nH]cnc2ncnc1-2 (configuration not stated) | Not Active |  |  | 2 | 13 | 5 | 16 | inactive |  |  |  |  |  | 
